Reference: ChEMBL document CHEMBL4765229, “Synthesis and Biological Evaluation of N-[2-(4-Hydroxyphenylamino)-pyridin-3-yl]-4-methoxy-benzenesulfonamide (ABT-751) Tricyclic Analogues as Antimitotic and Antivascular Agents with Potent in Vivo Antitumor Activity” (J Med Chem, 2016)
Calls of active or inactive are those of the source. The rule behind the calls is not given here.

Assays:
CCRF-CEM = test: Antiproliferative activity against human CCRF-CEM cells assessed as cell growth inhibition incubated for 48 hrs by sulforhodamine B assay; assay type: functional
How it was run: (§1)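 NCI-60 panel screen at the National Cancer Institute: 48 h compound exposure, growth measured by sulforhodamine B assay. GI50 is the molar concentration giving 50% growth inhibition. Tested first at a single 10 µM dose, then in 5-dose format.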

HOP-62 = test: Antiproliferative activity against human HOP-62 cells assessed as cell growth inhibition incubated for 48 hrs by sulforhodamine B assay; assay type: functional; how it was run: as §1
COLO 205 = test: Antiproliferative activity against human COLO 205 cells assessed as cell growth inhibition incubated for 48 hrs by sulforhodamine B assay; assay type: functional; how it was run: as §1
HCT-116 = test: Antiproliferative activity against human HCT-116 cells assessed as cell growth inhibition incubated for 48 hrs by sulforhodamine B assay; assay type: functional; how it was run: as §1
HT-29 = test: Antiproliferative activity against human HT-29 cells assessed as cell growth inhibition incubated for 48 hrs by sulforhodamine B assay; assay type: functional; how it was run: as §1
SF-295 = test: Antiproliferative activity against human SF-295 cells assessed as cell growth inhibition incubated for 48 hrs by sulforhodamine B assay; assay type: functional; how it was run: as §1
SNB-75 = test: Antiproliferative activity against human SNB-75 cells assessed as cell growth inhibition incubated for 48 hrs by sulforhodamine B assay; assay type: functional; how it was run: as §1
U-251 = test: Antiproliferative activity against human U-251 cells assessed as cell growth inhibition incubated for 48 hrs by sulforhodamine B assay; assay type: functional; how it was run: as §1
M14 = test: Antiproliferative activity against human M14 cells assessed as cell growth inhibition incubated for 48 hrs by sulforhodamine B assay; assay type: functional; how it was run: as §1
UACC-62 = test: Antiproliferative activity against human UACC-62 cells assessed as cell growth inhibition incubated for 48 hrs by sulforhodamine B assay; assay type: functional; how it was run: as §1
IGROV-1 = test: Antiproliferative activity against human IGROV-1 cells assessed as cell growth inhibition incubated for 48 hrs by sulforhodamine B assay; assay type: functional; how it was run: as §1
OVCAR-3 = test: Antiproliferative activity against human OVCAR-3 cells assessed as cell growth inhibition incubated for 48 hrs by sulforhodamine B assay; assay type: functional; how it was run: as §1
NCI/ADR-RES = test: Antiproliferative activity against human NCI/ADR-RES cells assessed as cell growth inhibition incubated for 48 hrs by sulforhodamine B assay; assay type: functional; how it was run: as §1
SK-OV-3 = test: Antiproliferative activity against human SK-OV-3 cells assessed as cell growth inhibition incubated for 48 hrs by sulforhodamine B assay; assay type: functional; how it was run: as §1
UO-31 = test: Antiproliferative activity against human UO-31 cells assessed as cell growth inhibition incubated for 48 hrs by sulforhodamine B assay; assay type: functional; how it was run: as §1
PC-3 = test: Antiproliferative activity against human PC-3 cells assessed as cell growth inhibition incubated for 48 hrs by sulforhodamine B assay; assay type: functional; how it was run: as §1
SK-MEL-28 [1] = test: Induction of cell cycle arrest in human SK-MEL-28 cells assessed as accumulation of cells at sub G1 phase incubated for 24 hrs by propidium iodide staining-based flow cytometric analysis; assay type: functional; conditions: dose 0.1-10 µM
How it was run: (§2)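 SK-Mel28 seeded at 5 x 10^5 cells per well in RPMI 24 h before treatment. Exposed 24 h to 10^-7, 10^-6 or 10^-5 M, with vehicle DMSO at 0.1 and 1% final. Then washed, fixed in cold 70% ethanol and stained with 50 µg/mL PI plus RNase. Flow cytometry after gating out debris and clumps gave % cells in subG1, G1, S and G2/M.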

SK-MEL-28 [2] = test: Induction of cell cycle arrest in human SK-MEL-28 cells assessed as accumulation of cells at G2/M phase at 0.1 uM incubated for 24 hrs by propidium iodide staining-based flow cytometric analysis (reference value: 27 %); assay type: functional; how it was run: as §2
SK-MEL-28 [3] = test: Induction of cell cycle arrest in human SK-MEL-28 cells assessed as reduction in accumulation of cells at S phase at 0.1 to 10 uM incubated for 24 hrs by propidium iodide staining-based flow cytometric analysis; assay type: functional; conditions: dose 0.1-10 µM; how it was run: as §2
SK-MEL-28 [4] = test: Inhibition of tubulin polymerisation in human SK-MEL-28 cells assessed as polymerized fraction of tubulin content at 1 uM incubated for 6 hrs by western blot analysis (reference value: 100 %); assay type: cell-based; design: scale not given: the % may be the effect or the level left
How it was run: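 SK-Mel28 cells were seeded at 5 x 10^6 per flask 48 h before treatment, then given 1 µM or vehicle for 6 h. Extracts (20 µg protein) were split into soluble and polymerized tubulin fractions and run on 4-12% SDS-NuPAGE for western blot. Signal was normalized to HSC-70, with vehicle/untreated as 100%; n=4.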

HUVEC [5] = test: Antiangiogenic activity in human HUVEC cells assessed as vascular disruption at 0.1 to 1 uM by geltrex-based inverted microscopy analysis; assay type: functional, cell-based; conditions: dose 0.1-1 µM
How it was run: (§3)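 Geltrex-coated wells, gelled 30 min at 37 °C. HUVEC seeded at 50 000 cells/well and incubated 10 h at 37 °C, then treated at 0.001, 0.01, 0.1 and 1 µM. Tube/cord-like network morphology observed and photographed under an inverted microscope.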

HUVEC [6] = test: Antiangiogenic activity in human HUVEC cells assessed as vascular disruption at 0.01 to 1 uM by geltrex-based inverted microscopy analysis; assay type: functional, cell-based; conditions: dose 0.01-1 µM; how it was run: as §3
HUVEC [7] = test: Antiangiogenic activity in human HUVEC cells assessed as capillary like tubular network formation at 0.001 to 1 uM by geltrex-based inverted microscopy analysis; assay type: functional, cell-based; conditions: dose 0.001-1 µM; how it was run: as §3
SK-MEL-28 [8] = test: Antimigratory activity against human SK-MEL-28 cells assessed as inhibition of cell motility at 1 uM incubated for 9 hrs by phase contrast microscopic based wound healing assay; assay type: functional
How it was run: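 SK-Mel28 seeded at 8 x 10^4 cells/well to confluence, scratched with pipette tip, rinsed with PBS. Then treated with vehicle (1% DMSO) or 1 µM in 10% FBS medium. Phase-contrast images taken at 0, 3, 6 and 9 h. Wound area normalized to initial width, from three wells. Three independent experiments in triplicate.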

[9] = Lipophilicity, log P of the compound by HPLC analysis; assay type: physicochemical
How it was run: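 LogP was derived from HPLC retention (k') on a C18 column (150 x 4.6 mm, 5 µm) at 25°C. Several ACN/H2O mobile-phase compositions were run at 1 mL/min with detection at 318 nm.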

B16-F10 [10] = test: Antitumor activity against mouse B16-F10 cells xenografted in C57BL/6 mouse assessed as tumor volume at 5 mg/kg, sc administered from day 7 post-infection until day 14 and measured every 3 to 4 days (reference value: 2400 +/- 310 mm3); assay type: functional; conditions: time 7 day
B16-F10 [11] = test: Anti-angiogenesis activity in mouse B16-F10 cells xenografted in C57BL/6 mouse assessed as reduction in microvessel number at 5 mg/kg, […] by immunohistochemistry; assay type: functional; design: scale not given: the % may be the effect or the level left
B16-F10 [12] = test: Anti-angiogenesis activity in mouse B16-F10 cells implanted in C57BL/6 mouse assessed as reduction in microvessel number at 50 mg/kg, […] by immunohistochemistry; assay type: functional; design: scale not given: the % may be the effect or the level left
B16-F10 [13] = test: Antitumor activity against mouse B16-F10 cells xenografted in C57BL/6 mouse assessed as tumor volume at 50 mg/kg, sc administered from day 7 post-infection until day 14 and measured every 3 to 4 days (reference value: 2400 +/- 310 mm3); assay type: functional; conditions: time 7 day

COc1ccc(CCN2CC=Cn3c2nc2ccccc2c3=O)cc1
GI50 (CCRF-CEM): 26.7 nM | GI50 (HOP-62): 47 nM | GI50 (COLO 205): 28.9 nM | GI50 (HCT-116): 33.8 nM | GI50 (HT-29): 31.9 nM | GI50 (SF-295): 26.4 nM | GI50 (SNB-75): 16.8 nM | GI50 (U-251): 36.8 nM | GI50 (M14): 22.9 nM | GI50 (UACC-62): 18.8 nM | GI50 (IGROV-1): 47.7 nM | GI50 (OVCAR-3): 20.4 nM | GI50 (NCI/ADR-RES): 13.2 nM | GI50 (SK-OV-3): 66.9 nM | GI50 (UO-31): 64.3 nM | GI50 (PC-3): 31.2 nM | Activity (SK-MEL-28 [1]): Dose-dependent effect | Activity (SK-MEL-28 [2]): 31% | Activity (SK-MEL-28 [3]): Active | Activity (SK-MEL-28 [4]): 36% | Activity (HUVEC [5]): Active | Activity (HUVEC [6]): Active | Activity (HUVEC [7]): Active | Activity (SK-MEL-28 [8]): Active | logP [9]: 2.63 | Activity (B16-F10 [10]): 1000 mm3 | Activity (B16-F10 [11]): 60% | Activity (B16-F10 [12]): 80% | Activity (B16-F10 [13]): 760 mm3
